Data as given in PMC8020290 (Journal of Ginseng Research, 2020).
Where two headings read alike, the source gives them in different places. Marks after values point to notes of the source that are not given here.

Tests used:
intestinal microflora = conditions: after colimycin 20 mg/kg/day; decreased from 22.1 ± 1.2%; cited from earlier work
[1] = type: in vivo, Sprague Dawley rats; conditions: for AUC: 0 to 48 h; for AUC / Cmax / half-life / Tmax / T1/2: plasma after intragastric ginsenoside Rb1 100 mg/kg, mean ± SE; for AUC increase compared with the control group: after intragastric ginsenoside Rb1 100 mg/kg
Summary of the method: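 Male SD rats (200 ± 20 g, n = 8/group) were gavaged daily for two weeks with prebiotic fibre at 1.0 g/d/rat, or sterile water (10 ml/kg). After an overnight fast, test compound was given intragastrically at 100 mg/kg. Ophthalmic plexus blood was drawn at 0.25–48 h. Plasma was acetone-precipitated with a saikosaponin A internal standard and run on positive-mode UPLC-ESI-QqQ-MS/MS. AUC0–48h came from non-compartmental analysis, mean ± SE, ANOVA/Bonferroni.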

[2] = cited from earlier work
[3] = FOS group (1.0 g/d/rat, two weeks)
[4] = Fibersol-2 group (1.0 g/d/rat, two weeks)
[5] = GOS group (1.0 g/d/rat, two weeks)
[6] = Sprague-Dawley, rat, plasma, po, 100 mg/kg, Cmax, FOS group (1.0 g/d/rat, two weeks)
[7] = Sprague-Dawley, rat, plasma, po, 100 mg/kg, Cmax, Fibersol-2 group (1.0 g/d/rat, two weeks)
[8] = Sprague-Dawley, rat, plasma, po, 100 mg/kg, Cmax, GOS group (1.0 g/d/rat, two weeks)
[9] = Sprague-Dawley, rat, plasma, po, 100 mg/kg, T1/2, FOS group (1.0 g/d/rat, two weeks)
[10] = Sprague-Dawley, rat, plasma, po, 100 mg/kg, T1/2, Fibersol-2 group (1.0 g/d/rat, two weeks)
[11] = Sprague-Dawley, rat, plasma, po, 100 mg/kg, T1/2, GOS group (1.0 g/d/rat, two weeks)
[12] = Sprague-Dawley, rat, plasma, po, 100 mg/kg, Tmax, FOS group (1.0 g/d/rat, two weeks)
[13] = Sprague-Dawley, rat, plasma, po, 100 mg/kg, Tmax, Fibersol-2 group (1.0 g/d/rat, two weeks)
[14] = Sprague-Dawley, rat, plasma, po, 100 mg/kg, Tmax, GOS group (1.0 g/d/rat, two weeks)

Compound | AUC [1, 3] | AUC [1, 4] | AUC [1, 5] | AUC increase compared with the control group ([1]; FOS intervention) | Cmax [1, 6] | Cmax [1, 7] | Cmax [1, 8] | half-life [1, 9] | half-life [1, 10] | half-life [1, 11] | Tmax [1, 12] | Tmax [1, 13] | Tmax [1, 14] | AUC increase compared with the control group ([1]; GOS intervention) | AUC increase compared with the control group ([1]; fibersol-2 intervention) | oral bioavailability [2] | also measured
colimycin | – | – | – | – | – | – | – | – | – | – | – | – | – | – | – | – | ginsenoside Rb1-hydrolysing activity by intestinal microflora (intestinal microflora): 4.7 ± 2.7%
CC(C)=CCC[C@](C)(O[C@@H]1O[C@H](CO)[C@@H](O)[C@H](O)[C@H]1O)[C@H]1CC[C@]2(C)[C@@H]1[C@H](O)C[C@@H]1[C@@]3(C)CC[C@H](O[C@@H]4O[C@H](CO)[C@@H](O)[C@H](O)[C@H]4O)C(C)(C)[C@@H]3CC[C@]12C [F2, ginsenoside F2] | 200.38 ± 41.50^b ng/ml∗h | 153.78 ± 36.00^ab ng/ml∗h | 121.97 ± 29.35^a ng/ml∗h | 1.94 times | 15.2 ± 2.49 ng/mL | 35.3 ± 18.3 ng/mL | 11.4 ± 3.44 ng/mL | 23.2 ± 37.8 h | 2.67 ± 0.95 h | 4.52 ± 3.73 h | 8 ± 1.41 h | 6.8 ± 1.09 h | 7.6 ± 1.67 h | – | – | – | –
CC(C)=CCC[C@](C)(O[C@@H]1O[C@H](CO)[C@@H](O)[C@H](O)[C@H]1O)[C@H]1CC[C@]2(C)[C@@H]1[C@H](O)C[C@@H]1[C@@]3(C)CC[C@H](O[C@@H]4O[C@H](CO)[C@@H](O)[C@H](O)[C@H]4O[C@@H]4O[C@H](CO)[C@@H](O)[C@H](O)[C@H]4O)C(C)(C)[C@@H]3CC[C@]12C [Rd, ginsenoside Rd] | 1616.98 ± 321.59^b ng/ml∗h | 1754.98 ± 335.76^b ng/ml∗h | 1479.93 ± 381.35^b ng/ml∗h | 1.91 times | 110 ± 25.1 ng/mL | 145 ± 67.2 ng/mL | 156 ± 39 ng/mL | 15.2 ± 5.17 h | 10.3 ± 3.79 h | 18.6 ± 18 h | 7.6 ± 0.89 h | 7.6 ± 1.67 h | 6.4 ± 0.89 h | 1.74 times | 2.06 times | – | –
CC(C)=CCC[C@](C)(O[C@@H]1O[C@H](CO)[C@@H](O)[C@H](O)[C@H]1O)[C@H]1CC[C@]2(C)[C@@H]1[C@H](O)C[C@@H]1[C@@]3(C)CC[C@H](O)C(C)(C)[C@@H]3CC[C@]12C [CK, 20-O-β-D-glucopyranosyl-20(S)-protopanaxadiol] | 1056.88 ± 173.22^ab ng/ml∗h | 1251.99 ± 740.67^b ng/ml∗h | 1434.71 ± 415.30^b ng/ml∗h | – | – | – | – | – | – | – | – | – | – | 2.42 times | 2.11 times | 1.8–35.0% | Cmax [1, 3]: 42.94 ± 12.08^a ng/ml; T1/2 [1, 3]: 92.12 ± 158.19^a h; Tmax [1, 3]: 24.80 ± 15.60^b h; Cmax [1, 4]: 53.38 ± 25.17^a ng/ml; T1/2 [1, 4]: 50.86 ± 65.79^a h; Tmax [1, 4]: 29.00 ± 19.72^b h; Cmax [1, 5]: 57.46 ± 7.17^a ng/ml; T1/2 [1, 5]: 77.35 ± 129.14^a h; Tmax [1, 5]: 15.30 ± 11.98^ab h
CC(C)=CCC[C@](C)(O[C@@H]1O[C@H](CO[C@@H]2O[C@H](CO)[C@@H](O)[C@H](O)[C@H]2O)[C@@H](O)[C@H](O)[C@H]1O)[C@H]1CC[C@]2(C)[C@@H]1[C@H](O)C[C@@H]1[C@@]3(C)CC[C@H](O[C@@H]4O[C@H](CO)[C@@H](O)[C@H](O)[C@H]4O[C@@H]4O[C@H](CO)[C@@H](O)[C@H](O)[C@H]4O)C(C)(C)[C@@H]3CC[C@]12C [Rb1, ginsenoside Rb1] | 34494.77 ± 8770.73^bc ng/ml∗h | 42110.46 ± 6452.33^c ng/ml∗h | 30813.79 ± 3334.99^b ng/ml∗h | 2.52 times | 1530 ± 343 ng/mL | 3880 ± 2370 ng/mL | 1210 ± 126 ng/mL | 19.4 ± 4.44 h | 24.2 ± 4.81 h | 19.7 ± 2.06 h | 6.3 ± 2.82 h | 1 ± 1.12 h | 3.2 ± 3.55 h | 2.25 times | 3.07 times | 0.28–1.18% | –
